Results reported in publication PMC5773287 (ACS nano, 2017).
Numbered stars: 1 amine (or outer) side, 2 acyl side, 3 side chain; on linkers, the order of the positions; unused ones are H or OH. Peptide text beside a SMILES is read from it. * marks the point of attachment. X1 = Nc1nc2[nH]cc(CCc3ccc(C(=O)*)cc3)c2c(=O)[nH]1; γGlu = O=C(O)[C@H](CCC(=O)[*:2])N[*:1]

Assays:
[1] = assay type: physicochemical; settings: for hydrogel formation: 30 mM in 1× DPBS solution, overnight ageing, vial inversion; for self-assembled morphology (cryo-TEM): 1× DPBS, aged over 24 h at room temperature, PemFE 4 mM, C12FE 10 mM
Method in brief: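 Self-assembled nanostructures imaged by cryo-TEM after aging over 24 h at room temperature. For gelation, lyophilized test peptide powder was dissolved in 1× DPBS at a final 30 mM and sonicated 2 min to aid dissolution. Samples were aged overnight, and gel formation was recorded by photographing inverted vials.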

[2] = Cytotoxicity assay against the mouse glioma cell line GL261
[3] = test system: GL261 mouse glioma cell line; assay: as above

Compound	hydrogel formation [1]	self-assembled morphology (cryo-TEM) [1]	IC50 [2] [µM]	IC50 ([3]; Mus musculus, GL261, read-out: IC50 (cytotoxicity)) [µM]	cell toxicity ([3]; GL261 cells, concentrations up to 100 μM)
Nc1nc2[nH]cc(CCc3ccc(C(=O)N[C@@H](CCC(=O)N[C@@H](Cc4ccccc4)C(=O)N[C@@H](Cc4ccccc4)C(=O)N[C@@H](CCC(=O)O)C(=O)N[C@@H](CCC(=O)O)C(=O)O)C(=O)O)cc3)c2c(=O)[nH]1 [PemFE] ({X1-γGlu}-FFEE-OH)	formation of self-supporting hydrogels	filamentous nanostructures	2.29		
Nc1nc2[nH]cc(CCc3ccc(C(=O)N[C@@H](CCC(=O)O)C(=O)O)cc3)c2c(=O)[nH]1 [Pem, Pemetrexed, reference compound]				0.13	
FFEE [C12FE]	formation of self-supporting hydrogels	filamentous nanostructures			did not show any significant cell toxicity
